We go through 11 molecules from ChEMBL document CHEMBL2424620, “β2-Adrenoceptor agonists in the regulation of mitochondrial biogenesis” (Bioorg Med Chem Lett, 2013).

By Kd is commonly meant the concentration at which binding is half-saturated. Higher therefore signals weaker binding.

Test [1] concerns RPT. The test can be described thus: Induction of Mitochondrial biogenesis in rabbit RPT cells at 10 to 3000 nM after 24 hrs by FCCP-OCR assay relative to control. It is filed as functional, cell-based. The settings on record: Oryctolagus cuniculus. The method, boiled down:
(§1)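 Primary cultures of rabbit renal proximal tubule cells, grown under improved conditions favouring aerobic respiration, were exposed to compound (10–3,000 nM) for 24 h. FCCP-uncoupled oxygen consumption rate was then read on a Seahorse XF-96. Plates included vehicle (DMSO <0.5%), SRT1720 10 μM positive control and blanks. Results are expressed as a ratio or percent fold change versus DMSO, mean ± s.e.m., N=4. A ratio >1.15 was classed as MB.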

The target in test [2] is Beta-2 adrenergic receptor (Homo sapiens, UniProt P07550). As to the kind of experiment: Binding affinity to beta-2 adrenergic receptor (unknown origin) at 1 to 10000 nM.
The test system of test [3] is RPT. As to the kind of experiment: Induction of Mitochondrial biogenesis in rabbit RPT cells after 24 hrs by FCCP-OCR assay relative to control. It is filed as functional, cell-based. The settings on record: Oryctolagus cuniculus. In short, it runs like this:
as §1

Calls of active or inactive are those of the source. The rule behind the calls is not given here.

Chain of Beta-2 adrenergic receptor (P07550 whole entry): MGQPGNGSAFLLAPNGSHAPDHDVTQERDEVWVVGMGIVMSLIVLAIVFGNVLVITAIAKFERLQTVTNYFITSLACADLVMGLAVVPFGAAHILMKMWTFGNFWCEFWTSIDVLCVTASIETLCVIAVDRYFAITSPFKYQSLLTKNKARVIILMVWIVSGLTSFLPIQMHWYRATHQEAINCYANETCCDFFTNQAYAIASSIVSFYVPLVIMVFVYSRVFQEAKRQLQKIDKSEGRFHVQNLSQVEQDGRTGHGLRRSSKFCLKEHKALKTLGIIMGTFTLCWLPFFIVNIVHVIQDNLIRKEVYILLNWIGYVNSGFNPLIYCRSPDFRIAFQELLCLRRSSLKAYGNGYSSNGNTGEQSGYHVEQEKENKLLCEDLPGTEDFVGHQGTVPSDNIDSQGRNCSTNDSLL

For the molecule `CNCCC(Oc1ccccc1OC)c1ccccc1` (stereo unspecified), the result with RPT [1] was Active. As for `CCC(NC(C)C)C(O)c1ccc(O)c(O)c1` (stereo unspecified) [ISOETHARINE], the result with RPT [1] was inactive. Further, the Kd in test [2] was 1 µM. As to `CCC(NC(C)C)C(O)c1ccc(O)c2[nH]c(=O)ccc12` (stereo unspecified) [PROCATEROL], the outcome in the test on RPT [1] was Active. The molecule further showed a Kd in test [2] of 0.0794 µM. Consider `CC(C)NCC(O)c1cc(O)cc(O)c1` (stereo unspecified) [METAPROTERENOL], for which, in the test on RPT [3], the result was Active. This molecule showed a Kd in test [2] of 0.501 µM.

On to `C[C@@H](NCCc1ccc(O)cc1)[C@@H](O)c1ccc(O)cc1` (relative stereo) [rel-RITODRINE], for which the outcome with RPT [3] was Active. This molecule gave an equilibrium dissociation constant (Kd) in test [2] of 0.000501 µM. Turning to `CNCC[C@@H](Oc1ccccc1C)c1ccccc1`, the result in the test with RPT [1] was Active.

For the molecule `CC(C)NCC(O)c1ccc(O)c(O)c1` (stereo unspecified), the outcome in the test on RPT [1] was inactive.

On to `CC(Cc1ccc(O)cc1)NCC(O)c1cc(O)cc(O)c1` (stereo unspecified), for which the result in the test on RPT [1] was Active. `CC(C)(C)NCC(O)c1cc(O)cc(O)c1` (stereo unspecified): the result with RPT [3] was Active. Regarding `CC(C)(C)NCC(O)c1cc(Cl)c(N)c(Cl)c1` (stereo unspecified), the result with RPT [1] was inactive.

In the case of `CCC(NC1CCCC1)C(O)c1ccc(O)c(O)c1` (stereo unspecified) [CYCLOPENTYLBUTANEPHARINE], the result in the test with RPT [3] was Active. The same molecule had a Kd in test [2] of 0.01 µM.
